Source: ChEMBL document CHEMBL4477254, “Synthesis and biological evaluation of some novel triazole hybrids of curcumin mimics and their selective anticancer activity against breast and prostate cancer cell lines” (Bioorg Med Chem Lett, 2016)
pIC50: −log10 of the molar value. ≈ marks a conversion by molar mass, not a printed value.

Tests used:
MCF7 [1] = assay: Cytotoxicity against human MCF7 cells assessed as decrease in cell viability after 24 hrs by MTT assay; assay type: functional, cell-based; details: MCF7, 24 h
How it was run: (§1)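 Cell viability by MTT after 24 h compound exposure; curcumin as standard. IC50 in µM from three independent experiments, expressed as mean ± SE.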

MDA-MB-231 [2] = assay: Cytotoxicity against human MDA-MB-231 cells assessed as decrease in cell viability after 24 hrs by MTT assay; assay type: functional, cell-based; details: MDA-MB-231, 24 h; how it was run: as §1
4T1 [3] = assay: Cytotoxicity against mouse 4T1 cells assessed as decrease in cell viability after 24 hrs by MTT assay; assay type: functional, cell-based; details: 4T1, 24 h; how it was run: as §1
PC-3 [4] = assay: Cytotoxicity against human PC3 cells assessed as decrease in cell viability after 24 hrs by MTT assay; assay type: functional, cell-based; details: PC-3, 24 h; how it was run: as §1
DU-145 [5] = assay: Cytotoxicity against human DU145 cells assessed as decrease in cell viability after 24 hrs by MTT assay; assay type: functional, cell-based; details: DU-145, 24 h; how it was run: as §1
HEK293 = assay: Cytotoxicity against human HEK293 cells assessed as decrease in cell viability after 24 hrs by MTT assay; assay type: cell-based; details: HEK293, 24 h; how it was run: as §1
DU-145 [6] = assay: Potency index, ratio of curcumin IC50 to compound IC50 in human DU145 cells; assay type: functional
How it was run: (§2)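 IC50 came from an MTT viability assay after 24 h compound exposure, with curcumin run as the standard. Values are mean ± SE of three independent experiments. The index is the curcumin IC50 divided by the compound IC50 in the same cell line.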

PC-3 [7] = assay: Potency index, ratio of curcumin IC50 to compound IC50 in human PC3 cells; assay type: functional; how it was run: as §2
MDA-MB-231 [8] = assay: Potency index, ratio of curcumin IC50 to compound IC50 in human MDA-MB-231 cells; assay type: functional; how it was run: as §2
4T1 [9] = assay: Potency index, ratio of curcumin IC50 to compound IC50 in mouse 4T1 cells; assay type: functional; how it was run: as §2
[10] = Solubility of the compound in distilled water after 24 hrs by HPLC based shake flask method; assay type: physicochemical
[11] = Drug metabolism in liver microsomes (unknown origin) assessed as compound remaining after 5 mins in presence of NADPH by UPLC analysis; assay type: ADME, Microsome; details: read-out: Drug metabolism
How it was run: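 Microsomal metabolic stability; percentage of compound remaining intact measured after 5 min incubation in presence of microsomes.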

[12] = Elimination rate constant in liver microsomes (unknown origin) assessed as compound remaining measured up to 60 mins by UPLC analysis; assay type: ADME, Microsome
[13] = Half life in liver microsomes (unknown origin) in presence of NADPH by UPLC analysis; assay type: ADME, Microsome
[14] = Intrinsic clearance in liver microsomes (unknown origin) assessed per mg of protein in presence of NADPH by UPLC analysis; assay type: ADME, Microsome
[15] = Intrinsic hepatic clearance in liver microsomes (unknown origin) assessed per mg of protein in presence of NADPH by UPLC analysis; assay type: ADME, Microsome; details: read-out: CLH (converted)
PC-3 [16] = assay: Induction of mitochondrial membrane depolarization in human PC3 cells at 3 uM after 24 hrs by JC-1 staining based flow cytometry (reference value: 4.51%); assay type: functional
MCF7 [17] = assay: Induction of mitochondrial membrane depolarization in human MCF7 cells at 10 uM after 24 hrs by JC-1 staining based flow cytometry (reference value: 11%); assay type: functional

Compound | pIC50 (MCF7 [1]) | pIC50 (MDA-MB-231 [2]) | pIC50 (4T1 [3]) | pIC50 (PC-3 [4]) | pIC50 (DU-145 [5]) | pIC50 (HEK293) | Ratio IC50 (DU-145 [6]) | Ratio IC50 (PC-3 [7]) | Ratio IC50 (MDA-MB-231 [8]) | Ratio IC50 (4T1 [9]) | solubility thermodynamic at 24 h [10] | remaining at 5 min [11] | k el at 1 h [12] | half-life [13] | CLint [14] | CLint scaled [15] | Activity (PC-3 [16]) | Activity (MCF7 [17])
O=C1/C(=C/c2ccccc2F)CN(Cc2cn(Cc3ccccc3Cl)nn2)C/C1=C\c1ccccc1F | 5.00 | 4.78 | 5.28 | 5.15 | 5.12 | 4.48 | ≤ 9.5 | <=5.7 | <=8.3 | <=9.3 | – | – | – | – | – | – | – | –
Cc1ccc(/C=C2\CN(C(=S)SCc3cn(Cc4cccc(Cl)c4)nn3)C/C(=C\c3ccc(C)cc3)C2=O)cc1 | < 4.00 | 4.08 | 4.27 | < 4.10 | < 4.10 | – | – | – | – | – | – | – | – | – | – | – | – | –
COc1ccc(/C=C2\CN(C(=S)SCc3cn(Cc4ccccc4F)nn3)C/C(=C\c3ccc(OC)cc3)C2=O)cc1 | 4.10 | < 4.00 | 4.30 | 4.50 | 4.26 | – | – | <=5.7 | – | – | – | – | – | – | – | – | – | –
Cc1ccc(/C=C2\CN(Cc3cn(Cc4cccc(Cl)c4)nn3)C/C(=C\c3ccc(C)cc3)C2=O)cc1 | 5.00 | 5.05 | 4.53 | 4.53 | 4.48 | 4.13 | ≤ 9.5 | <=5.7 | <=8.3 | <=9.3 | – | – | – | – | – | – | – | –
Cc1ccc(/C=C2\CN(Cc3cn(Cc4ccc(F)cc4)nn3)C/C(=C\c3ccc(C)cc3)C2=O)cc1 | 4.54 | 4.57 | 4.24 | 4.18 | 4.30 | – | – | – | <=8.3 | – | – | – | – | – | – | – | – | –
Cc1ccc(/C=C2\CN(C(=S)SCc3cn(Cc4ccc(F)cc4)nn3)C/C(=C\c3ccc(C)cc3)C2=O)cc1 | 4.09 | 4.34 | 4.53 | 4.34 | 4.41 | – | ≤ 9.5 | – | <=8.3 | <=9.3 | – | – | – | – | – | – | – | –
COc1ccc(/C=C2\CN(C(=S)SCc3cn(Cc4ccccc4Cl)nn3)C/C(=C\c3ccc(OC)cc3)C2=O)cc1 | < 4.00 | < 4.00 | < 4.00 | 4.22 | < 4.10 | – | – | – | – | – | – | – | – | – | – | – | – | –
O=C1/C(=C/c2ccccc2F)CN(Cc2cn(Cc3ccccc3F)nn2)C/C1=C\c1ccccc1F | 5.22 | 4.80 | 5.19 | 4.71 | 4.97 | 4.39 | ≤ 9.5 | <=5.7 | <=8.3 | <=9.3 | – | – | – | – | – | – | – | –
COc1ccc(/C=C2\CN(Cc3cn(Cc4ccccc4F)nn3)C/C(=C\c3ccc(OC)cc3)C2=O)cc1 | ≤ 4.00 | 4.17 | 4.40 | 4.40 | 4.49 | < 4.00 | ≤ 9.5 | – | <=8.3 | <=9.3 | – | – | – | – | – | – | – | –
COc1ccc(/C=C2\CN(Cc3cn(Cc4cccc(Cl)c4)nn3)C/C(=C\c3ccc(OC)cc3)C2=O)cc1 | 4.00 | 4.01 | 4.25 | 4.49 | 4.81 | < 4.00 | ≤ 9.5 | <=5.7 | – | – | – | – | – | – | – | – | – | –
O=C1/C(=C/c2ccccc2F)CN(C(=S)SCc2cn(Cc3cccc(Cl)c3)nn2)C/C1=C\c1ccccc1F | < 4.00 | < 4.00 | < 4.00 | 4.10 | < 4.10 | – | – | – | – | – | – | – | – | – | – | – | – | –
Cc1ccc(/C=C2\CN(Cc3cn(Cc4ccccc4Cl)nn3)C/C(=C\c3ccc(C)cc3)C2=O)cc1 | 4.18 | 4.54 | 4.63 | 5.05 | 4.98 | 4.04 | ≤ 9.5 | <=5.7 | <=8.3 | <=9.3 | – | – | – | – | – | – | – | –
O=C1/C(=C/c2ccccc2F)CN(C(=S)SCc2cn(Cc3ccccc3Cl)nn2)C/C1=C\c1ccccc1F | 4.10 | 4.00 | 4.36 | < 4.10 | 4.33 | – | – | – | – | <=9.3 | – | – | – | – | – | – | – | –
COC(=O)Nc1nc2cc(C(=O)c3cccs3)ccc2[nH]1 [NOCODAZOLE] | 6.38 | 5.96 | 5.89 | 5.60 | 5.66 | 5.29 | – | – | – | – | – | – | – | – | – | – | – | –
Cc1ccc(/C=C2\CN(C(=S)SCc3cn(Cc4ccccc4Cl)nn3)C/C(=C\c3ccc(C)cc3)C2=O)cc1 | < 4.00 | 4.03 | 4.31 | < 4.10 | < 4.10 | – | – | – | – | <=9.3 | – | – | – | – | – | – | – | –
O=c1[nH]cc(F)c(=O)[nH]1 [FLUOROURACIL] | – | 4.72 | 4.64 | 4.88 | 4.62 | 4.40 | – | – | – | – | – | – | – | – | – | – | – | –
COc1cc(/C=C/C(=O)CC(=O)/C=C/c2ccc(O)c(OC)c2)ccc1O [CURCUMIN] | 4.08 | 4.12 | 4.31 | 4.41 | 4.39 | 4.03 | – | – | – | – | 0.06 µg/mL (≈ 0.163 µM) | 45% | 0.00085 s⁻¹ | 13.7 min | 101 µL/min/mg | 182 L/h/kg | – | –
O=C1/C(=C/c2ccccc2F)CN(C(=S)SCc2cn(Cc3ccccc3F)nn2)C/C1=C\c1ccccc1F | 4.29 | 4.24 | 4.51 | < 4.10 | < 4.10 | – | – | – | <=8.3 | <=9.3 | – | – | – | – | – | – | – | –
COc1ccc(/C=C2\CN(C(=S)SCc3cn(Cc4cccc(Cl)c4)nn3)C/C(=C\c3ccc(OC)cc3)C2=O)cc1 | 4.49 | 4.49 | 4.16 | < 4.10 | < 4.10 | < 4.00 | – | – | <=8.3 | – | – | – | – | – | – | – | – | –
COc1ccc(/C=C2\CN(Cc3cn(Cc4ccc(F)cc4)nn3)C/C(=C\c3ccc(OC)cc3)C2=O)cc1 | < 4.00 | 4.15 | 4.31 | 4.17 | 4.23 | – | – | – | <=8.3 | <=9.3 | – | – | – | – | – | – | – | –
COc1cccc2c1C(=O)c1c(O)c3c(c(O)c1C2=O)C[C@@](O)(C(=O)CO)C[C@@H]3O[C@H]1C[C@H](N)[C@H](O)[C@H](C)O1 [DOXORUBICIN] | – | 5.80 | 6.00 | – | 5.80 | 5.14 | – | – | – | – | – | – | – | – | – | – | – | –
Cc1ccc(/C=C2\CN(C(=S)SCc3cn(Cc4ccccc4F)nn3)C/C(=C\c3ccc(C)cc3)C2=O)cc1 | < 4.00 | 4.04 | 4.55 | < 4.10 | 4.10 | – | – | – | – | <=9.3 | – | – | – | – | – | – | – | –
COc1ccc(/C=C2\CN(C(=S)SCc3cn(Cc4ccc(F)cc4)nn3)C/C(=C\c3ccc(OC)cc3)C2=O)cc1 | < 4.00 | < 4.00 | < 4.00 | 4.34 | 4.13 | – | – | – | – | – | – | – | – | – | – | – | – | –
COc1ccc(/C=C2\CN(Cc3cn(Cc4ccccc4Cl)nn3)C/C(=C\c3ccc(OC)cc3)C2=O)cc1 | < 4.00 | < 4.00 | 4.94 | 4.44 | 4.75 | – | ≤ 9.5 | <=5.7 | – | <=9.3 | – | – | – | – | – | – | – | –
O=C1/C(=C/c2ccccc2F)CN(C(=S)SCc2cn(Cc3ccc(F)cc3)nn2)C/C1=C\c1ccccc1F | 4.24 | 4.23 | 5.00 | < 4.10 | 4.45 | 4.29 | – | – | <=8.3 | <=9.3 | – | – | – | – | – | – | – | –
N#CC(C#N)=NNc1cccc(Cl)c1 [CARBONYL CYANIDE M-CHLOROPHENYLHYDRAZONE] | – | – | – | – | – | – | – | – | – | – | – | – | – | – | – | – | 35.82% | 86.65%
O=C1/C(=C/c2ccccc2F)CN(Cc2cn(Cc3cccc(Cl)c3)nn2)C/C1=C\c1ccccc1F | 4.92 | 4.92 | 5.21 | 5.17 | 5.37 | 4.48 | ≤ 9.5 | <=5.7 | <=8.3 | <=9.3 | – | – | – | – | – | – | – | –
